Lmaj promast: inhibitors of Leishmania major promastigote growth. inhibition, % at 10 µM. 200,000 compounds, 9% hits. Leishmania major promastigotes, resazurin fluorescence viability;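 note: promastigotes grown with compound for 44 hours at 28 °C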
Diaph inh CS: inhibits diaphorase or chemically oxidizes, flagging diaphorase assay artifacts. 190,000 compounds, 0.69% hits. diaphorase resazurin-to-resorufin fluorescence, NADH, 16 min; bacterial (C. kluyveri) enzyme, not human. AID 1217. inhibition, % at 20 µM;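 active = primary screen inhibition at 20 µM above a set limit, cut at about 50% in these data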;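 note: plate controls were DMSO with full reaction for no effect and wells lacking NADH for full effect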
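System: Diaphorase enzyme from Clostridium kluyveri | Amount: Enzyme working solution with 0.14 U/mL diaphorase | Benchmarks: No-NADH positive control and DMSO neutral control | Signal: Fluorescence of resorufin formed from resazurin, Ex 544/Em 590 nm | Schedule: 16-min room-temperature incubation before reading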
Diaphorase act: counter-screen for diaphorase-based assays: diaphorase activators and chemical reducers | Diaphorase/resazurin coupled assay, resorufin fluorescence, 16 min; hits give high values; 1 = vehicle wells, 0 = NADH-free wells | activation factor at 20 µM | 190,000 compounds, 0.005% hits | AID 1229;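 active = diaphorase activity raised at least twofold by the compound at 20 µM; inactive = activation factor below 2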
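Assay system: Purified diaphorase enzyme from Clostridium kluyveri | Amount: Enzyme 0.07 U/mL final | Dosing: Compound 20 µM once, DMSO 1% | Timing: 16 min reaction at room temperature | Detection: Fluorescence, excitation 544 nm and emission 590 nm | Evaluation: Higher resorufin formation from activation or reduction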
WT yeast gro inh: growth inhibition of WT yeast, mitochondrial fusion screen | mitochondrial fusion phenotypic screen, WT strain | inhibition, % at 10 µM | 190,000 compounds, 2.1% hits | AID 1362; in the data active = inhibition above about 58%; tested in S. cerevisiae
G6PDH CS: inhibits Leuconostoc G6PDH, flagging false hits in G6PDH-based assays | Purified L. mesenteroides G6PDH, diaphorase/resazurin coupled fluorescence, 45 min | AID 1020 | inhibition, % at 5 µM | 200,000 compounds, 0.12% hits
Active calls of the source: *. A selection: hits, their analogues and other compounds. The true share with any hit is near 11%. Cut-off read from the data, not from the text of the source, unless noted: active = inhibition above about 50%; inactive = the rest.

SMILES	Lmaj promast	Diaph inh CS	Diaphorase act	WT yeast gro inh	G6PDH CS
OCC1(Cc2ccccc2)CCCN(C2CCCC2)C1 (centres undefined)	61.1*	0.8	1	-9.0	6.5
COCCNC(=S)N1CCc2cc(OC)c(OC)cc2C1c1cccs1 (centres undefined)	11.6	-2.3	1	4.5	3.8
Cn1c(SCC(=O)N2CCc3ccccc3C2)nnc1-c1ccncc1	0.5	-6.1	1.1	-9.5	-1.3
Cc1nc(Nc2ccc(S(=O)(=O)N3CCCCC3C)cc2)c2nnn(Cc3ccccc3)c2n1 (centres undefined)	89.8*	22.8	0.8	-5.1	-13.6
CC(=O)Nc1ccc(NC(=O)COC(=O)C2(c3ccc(Cl)cc3)CCCC2)cc1	74.3*	20.5	0.8	-9.1	11.2
O=C(COCC(=O)NCc1ccccc1)NCc1ccccc1	-5.6	-7.9	1.1	-5.2	4.4
COc1ccc(/C=C/C(=O)c2ccc(O)cc2)cc1CN1CCOCC1	97.7*	7.9	0.9	-12.1	-3.8
COc1ccccc1NC(=O)/C(C#N)=C/c1c(C)nn(-c2ccc(F)cc2)c1Cl	0.9	13.1	0.9	-1.2	-25.2
CCOc1c(Br)cc(CNC2CCCCCCC2)cc1OC	59.9*	11.4	0.9	29.5	10.7
CC(C)OP(=O)(OC(C)C)C(O)c1ccc2c(c1)OCO2 (centres undefined)	-5.5	9.2	0.9	5.4	2.4
COCCCNCCCCOc1ccccc1-c1ccccc1	97.7*	9.7	0.9	13.0	3.3
CC(OC(=O)CCc1nc2ccccc2c(=O)[nH]1)C(=O)c1ccc(Br)cc1 (centres undefined)	-2.6	11.4	0.9	-14.9	-1.7
CCc1ccc2c(c1)C(C)=CC(C)(C)N2	66.2*	26.5	0.7	20.3	11.8
CCN(CC)C(=S)Nc1ccc(OC(F)F)cc1	-7.3	-0.5	1	5.6	-0.2
O=C(CSc1nnc(-c2ccccc2)c(-c2ccccc2)n1)N1CCc2ccccc21	56.7*	2.2	1	10.1	-40.2
CC(=O)c1ccc(OCCCN2CCCCC2)cc1	88.1*	-1.1	1	-2.3	5.4
O=C(NC1CCCCC1)C(=S)NC1CCCCC1	-3.3	1.1	1	-0.8	0.7
C/C(CCc1ccc2c(c1)OCO2)=N\NC(=O)c1ccccc1Br	-4.6	-3.6	1	12.7	10.1
OC1CCN(Cc2nc(Cc3ccccc3Cl)no2)CC1	0.6	16.7	0.8	-5.5	-6.4
C=CCNC(=O)COc1ccc(S(=O)(=O)Nc2ccc(OCC)cc2)cc1	59.9*	7.0	0.9	-25.5	8.3
COc1ccc(N2C(=O)C(Cl)=C(Nc3ccccc3OC)C2=O)cc1	-6.0	26.3	0.7	2.4	11.8
O=[N+]([O-])c1ccc(-c2nc3ccc([N+](=O)[O-])cc3[nH]2)cc1	31.7	14.0	0.9	13.5	-1.0
COc1ccc(-c2noc(CSc3nnc(-c4ccncc4)n3-c3ccc(F)cc3)n2)cc1OC	71.7*	9.8	0.9	15.9	-31.9
Cc1cc2c(cc(C(=O)NCc3cccnc3)n2Cc2ccc(Cl)cc2)o1	34.4	24.0	0.8	-3.0	3.9
O=C(Nc1ccc(N2CCCC2)cc1)C(Cl)c1ccccc1 (centres undefined)	98.9*	29.8	0.7	4.2	0.6
SMILES	Lmaj promast	Diaph inh CS	Diaphorase act	WT yeast gro inh	G6PDH CS
CCOC(=O)C1=C(C)N(C)C(C)=C(C(=O)OCC)C1c1cccnc1	95.0*	-10.7	1.1	7.2	4.7
CCN1CCN(c2cc(C)c3cc(NC(=S)N4CCN(c5ccccc5F)CC4)ccc3n2)CC1	99.1*	4.8	1	35.9	1.2
COc1ccc(N2C(=O)C(Cl)=C(Nc3ccccc3O)C2=O)cc1	98.5*	25.4	0.7	-11.6	4.3
Cc1ccc(NC(=O)c2ccc(C(C)(C)C)cc2)cc1-n1cnnn1	15.4	6.1	0.9	-7.3	13.0
COc1cccc(C2=CC(c3ccc(OC)c(OC)c3OC)n3nnnc3N2)c1 (centres undefined)	78.5*	7.2	0.9	7.7	18.9
COc1ccc(C(=O)/C=C2\Sc3ccccc3N2C)cc1	-3.3	5.8	0.9	14.2	8.4
CCOC(=O)C1=C(N)Oc2cc(C)n(CCc3ccc(OC)c(OC)c3)c(=O)c2C1c1cccnc1 (centres undefined)	93.6*	10.0	0.9	-0.4	9.5
COc1ccc(C2SCCN2C(=S)Nc2cccc(C(F)(F)F)c2)cc1 (centres undefined)	96.2*	19.1	0.8	22.8	-4.8
CC1CCCCN1CC(O)COCCC12CC3CC(CC(C3)C1)C2 (centres undefined)	94.3*	6.2	0.9	51.4	6.7
Cn1cnnc1Sc1cc(N2CCN(S(=O)(=O)c3ccccc3)CC2)ccc1[N+](=O)[O-]	4.2	7.6	0.9	-2.4	4.1
Cc1cc(O)ccc1Nc1nc2ccccc2nc1Nc1ccc(O)cc1C	47.4	58.9*	0.4	4.6	15.2
CCN(CC)P(=O)(Nc1ccccc1Br)c1ccc(N(C)C)cc1NC(=O)c1ccco1 (centres undefined)	73.2*	19.5	0.8	5.6	5.4
COc1cccc(CNC(=O)CSCc2cnn(-c3ccccc3)c2-n2cccc2)c1	-9.6	14.1	0.9	19.6	10.2
COC(=O)Cn1c(C)c(C#N)c2ccccc21	-1.5	13.9	0.9	-4.5	11.2
CN1CC(c2ccccc2Cl)C2(COc3ccccc3C2=O)C12C(=O)Nc1ccccc12 (centres undefined)	30.9	3.5	1	59.0*	0.3
Cc1ccc(NC(=O)C(OC(=O)c2ccc(F)cc2)c2ccccc2)cc1Cl (centres undefined)	4.3	9.1	0.9	-10.1	-4.7
Cc1ccc(N2CCN(/N=C/c3sccc3C)CC2)cc1	1.1	8.3	0.9	-14.2	-38.6
Cc1ccoc1C(=O)NCCNc1ccc(Cl)cc1[N+](=O)[O-]	83.4*	10.8	0.9	-6.7	0.4
CC(=O)N1N=C(c2ccc(C)cc2)OC1c1cccnc1 (centres undefined)	-6.6	-2.6	1	8.2	7.6
CNCCOc1ccccc1-c1ccccc1	3.8	7.5	0.9	5.7	5.1
O=C(CN1CCCc2ccccc21)N/N=C/c1ccccc1	11.8	15.8	0.8	3.1	-9.4
Cc1cc(C)cc(NC(=S)NC2CC3CCC(C2)N3Cc2ccco2)c1 (centres undefined)	90.1*	9.6	0.9	79.2*	7.9
Cc1nc(N2CCOCC2)c2c(C)c(C(=O)Nc3ccccc3C(F)(F)F)sc2n1	41.5	13.7	0.9	20.0	-1.9
